# Reference: ChEMBL document CHEMBL3797157, “Antifungal Quinoline Alkaloids from Waltheria indica” (J Nat Prod, 2016)
# Active and inactive are the calls of the source. The calls are words filed in the database; no cut-off is given here.
# Experiments:
# Candida albicans [1] = experiment: Antimicrobial activity against Candida albicans CAF2-1 after 24 hrs by two fold serial dilution method; assay type: functional; settings: CAF2-1, 24 h
# In short: (§1)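 Broth microdilution per EUCAST. Yeasts diluted to 2 × 10^5 cells/mL in YNB with 2% glucose, pH 4.6. Compound stocks 10 mg/mL in DMSO, twofold serial dilutions, 1% DMSO final. Drug-free and sterility controls included. Incubated 24 h at 34 °C. MIC is the lowest concentration giving OD450 ≤50% of the compound-free culture. For S. cerevisiae, YNB was supplemented with Complete Supplement Mixture.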
# Nakaseomyces glabratus = experiment: Antimicrobial activity against Candida glabrata after 24 hrs by two fold serial dilution method; assay type: functional; in short: as §1
# Pichia kudriavzevii = experiment: Antimicrobial activity against Candida krusei ATCC 6258 after 24 hrs by two fold serial dilution method; assay type: functional; settings: ATCC 6258, 24 h; in short: as §1
# Candida tropicalis = experiment: Antimicrobial activity against Candida tropicalis ATCC 75 after 24 hrs by two fold serial dilution method; assay type: functional; settings: ATCC 75, 24 h; in short: as §1
# Candida parapsilosis = experiment: Antimicrobial activity against Candida parapsilosis ATCC 22019 after 24 hrs by two fold serial dilution method; assay type: functional; settings: Lodderomyces parapsilosis, ATCC 22019, 24 h; in short: as §1
# Saccharomyces cerevisiae = experiment: Antimicrobial activity against Saccharomyces cerevisiae BY4741 after 24 hrs by two fold serial dilution method; assay type: functional; settings: BY4741, 24 h; in short: as §1
# Candida albicans [2] = experiment: Antibiofilm activity against Candida albicans CAF2-1 assessed as reduction in metabolic activity after 48 hrs by XTT assay; assay type: functional; settings: CAF2-1, 48 h
# HeLa = experiment: Cytotoxicity against human HeLa cells after 48 hrs by SRB assay; assay type: cell-based
# In short: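 Sulforhodamine B assay in HeLa cells (DMEM + 10% FBS, 37 °C, 5% CO2), seeded at 10^4 cells/well. After 24 h, cells were PBS-washed and exposed to twofold dilutions from 100 μg/mL for 48 h. A day-1 plate was fixed as baseline. OD492 growth = (treated d3 − d1)/(DMSO d3 − d1) × 100. IC50 was obtained by dose–response curve fitting.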
# [3] = Selectivity index, ratio of IC50 for human HeLa cells to MIC for Candida albicans CAF2-1
# In short: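 SI = HeLa IC50 (SRB assay, 48 h) divided by the C. albicans CAF2-1 MIC (YNB pH 4.6, 24 h, 34 °C broth microdilution).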
# Escherichia coli = experiment: Antimicrobial activity against Escherichia coli; assay type: functional
# Pseudomonas aeruginosa = experiment: Antimicrobial activity against Pseudomonas aeruginosa; assay type: functional
# Staphylococcus aureus = experiment: Antimicrobial activity against Staphylococcus aureus; assay type: functional
# Candida albicans [4] = experiment: Antimicrobial activity against Candida albicans CAF2-1 assessed as accumulation of dark corpuscles in nucleus at 1 ug/ml after 4 hrs by uranyl acetate/lead citrate staining based transmission electron microscopy; assay type: functional, organism-based
# In short: (§2)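 CAF2-1 grown in YNB pH 4.6 at 37 °C for 2 h. Compound (1 mg/mL DMSO stock) then added at 1 or 2 μg/mL. DMSO-treated and untreated controls. Samples taken at 4 and 18 h and pelleted. Prefixed in 3% glutaraldehyde–2% paraformaldehyde in 0.07 M phosphate pH 7, postfixed in 1% OsO4, ethanol-dehydrated and embedded in LR White. 0.08 μm sections stained with uranyl acetate/lead citrate and viewed by TEM.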
# Candida albicans [5] = experiment: Antimicrobial activity against Candida albicans CAF2-1 assessed as punctual disruption of nuclear membrane at 2 ug/ml after 4 hrs by uranyl acetate/lead citrate staining based transmission electron microscopy; assay type: functional, organism-based; in short: as §2
# Candida albicans [6] = experiment: Antimicrobial activity against Candida albicans CAF2-1 assessed as punctual disruption of nuclear membrane at 1 ug/ml after 4 hrs by uranyl acetate/lead citrate staining based transmission electron microscopy; assay type: functional, organism-based; in short: as §2
# Candida albicans [7] = experiment: Antimicrobial activity against Candida albicans CAF2-1 assessed as breakage zones of plasmic membrane at 2 ug/ml after 18 hrs by uranyl acetate/lead citrate staining based transmission electron microscopy; assay type: functional, organism-based; in short: as §2
# Candida albicans [8] = experiment: Antimicrobial activity against Candida albicans CAF2-1 assessed as breakage zones of plasmic membrane at 1 ug/ml after 18 hrs by uranyl acetate/lead citrate staining based transmission electron microscopy; assay type: functional, organism-based; in short: as §2
# Candida albicans [9] = experiment: Antimicrobial activity against Candida albicans CAF2-1 assessed as cytoplasmic content disorganization at 2 ug/ml after 18 hrs by uranyl acetate/lead citrate staining based transmission electron microscopy; assay type: functional, organism-based; in short: as §2
# Candida albicans [10] = experiment: Antimicrobial activity against Candida albicans CAF2-1 assessed as cytoplasmic content disorganization at 1 ug/ml after 18 hrs by uranyl acetate/lead citrate staining based transmission electron microscopy; assay type: functional, organism-based; in short: as §2
# Candida albicans [11] = experiment: Antimicrobial activity against Candida albicans CAF2-1 assessed as accumulation of dark corpuscles in nucleus at 2 ug/ml after 4 hrs by uranyl acetate/lead citrate staining based transmission electron microscopy; assay type: functional, organism-based; in short: as §2
Structure (SMILES),MIC (Candida albicans [1]),MIC (Nakaseomyces glabratus),MIC (Pichia kudriavzevii),MIC (Candida tropicalis),MIC (Candida parapsilosis),MIC (Saccharomyces cerevisiae),MIC (Candida albicans [2]),IC50 (HeLa),Selectivity Index [3],MIC (Escherichia coli),MIC (Pseudomonas aeruginosa),MIC (Staphylococcus aureus),Activity (Candida albicans [4]),Activity (Candida albicans [5]),Activity (Candida albicans [6]),Activity (Candida albicans [7]),Activity (Candida albicans [8]),Activity (Candida albicans [9]),Activity (Candida albicans [10]),Activity (Candida albicans [11])
OC(Cn1cncn1)(Cn1cncn1)c1ccc(F)cc1F [FLUCONAZOLE],0.5 µg/mL,> 128 µg/mL,32 µg/mL,4 µg/mL,4 µg/mL,16 µg/mL,> 256 µg/mL,> 100 µg/mL,>200,,,,,,,,,,,
CCCCCCCC[C@@H]1CCCc2[nH]c(C)c(OC)c(=O)c21,16 µg/mL,> 32 µg/mL,32 µg/mL,> 32 µg/mL,32 µg/mL,> 32 µg/mL,32 µg/mL,24.7 µg/mL,1.5,> 32 µg/mL,> 32 µg/mL,> 32 µg/mL,,,,,,,,
CCCCCCCC[C@@H]1CCCc2[nH]c(CO)c(OC)c(=O)c21,32 µg/mL,> 32 µg/mL,32 µg/mL,> 32 µg/mL,> 32 µg/mL,> 32 µg/mL,16 µg/mL,24.4 µg/mL,0.8,,,,,,,,,,,
CCCCCCCC[C@@H]1CCCc2c1c(=O)c(OC)c(CO)n2OC,32 µg/mL,> 32 µg/mL,> 32 µg/mL,> 32 µg/mL,> 32 µg/mL,> 32 µg/mL,16 µg/mL,26.6 µg/mL,0.8,> 32 µg/mL,> 32 µg/mL,> 32 µg/mL,,,,,,,,
CC[C@H](C)C[C@H](C)CCCCCCCCC(=O)N[C@H]1C[C@@H](O)[C@@H](NCCN)NC(=O)[C@@H]2[C@@H](O)CCN2C(=O)[C@H]([C@H](O)CCN)NC(=O)[C@H]([C@H](O)[C@@H](O)c2ccc(O)cc2)NC(=O)[C@@H]2C[C@@H](O)CN2C(=O)[C@H]([C@@H](C)O)NC1=O [CASPOFUNGIN],0.3 µg/mL,0.1 µg/mL,0.1 µg/mL,0.5 µg/mL,1 µg/mL,0.3 µg/mL,0.1 µg/mL,> 100 µg/mL,>400,,,,,,,,,,,
COc1c(C)[nH]c2c(c1=O)[C@@H](CCCCCc1ccccc1)CC[C@H]2OC,32 µg/mL,> 32 µg/mL,> 32 µg/mL,> 32 µg/mL,> 32 µg/mL,> 32 µg/mL,32 µg/mL,11.9 µg/mL,0.4,> 32 µg/mL,> 32 µg/mL,> 32 µg/mL,,,,,,,,
COc1c(C)n(OC)c2c(c1=O)[C@@H](CCCCCc1ccccc1)CCC2,32 µg/mL,32 µg/mL,32 µg/mL,32 µg/mL,2 µg/mL,16 µg/mL,32 µg/mL,9.5 µg/mL,0.3,> 32 µg/mL,> 32 µg/mL,> 32 µg/mL,Active,Active,Active,Active,Active,Active,Active,Active
CCCCCCCC[C@H]1CCCc2c1c(=O)c(OC)c(C)n2OC,16 µg/mL,32 µg/mL,16 µg/mL,32 µg/mL,2 µg/mL,16 µg/mL,16 µg/mL,16.1 µg/mL,1,> 32 µg/mL,> 32 µg/mL,> 32 µg/mL,,,,,,,,
CCCCCCCCc1ccc(OC)c2[nH]c(C)c(OC)c(=O)c12,8 µg/mL,> 32 µg/mL,> 32 µg/mL,> 32 µg/mL,> 32 µg/mL,> 32 µg/mL,16 µg/mL,14.4 µg/mL,1.8,> 32 µg/mL,> 32 µg/mL,> 32 µg/mL,,,,,,,,
CCCCCCCC[C@H]1CC[C@@H](OC)c2[nH]c(C)c(OC)c(=O)c21,4 µg/mL,> 32 µg/mL,> 32 µg/mL,> 32 µg/mL,> 32 µg/mL,> 32 µg/mL,8 µg/mL,20 µg/mL,5,> 32 µg/mL,> 32 µg/mL,> 32 µg/mL,Active,Active,Active,Active,Active,Active,Active,Active
CCCCCCCC[C@H]1CCC(=O)c2[nH]c(C)c(OC)c(=O)c21,32 µg/mL,> 32 µg/mL,16 µg/mL,> 32 µg/mL,4 µg/mL,> 32 µg/mL,16 µg/mL,23.4 µg/mL,0.7,> 32 µg/mL,> 32 µg/mL,> 32 µg/mL,,,,,,,,
CCCCCCCC[C@H]1CC[C@@H](O)c2[nH]c(C)c(OC)c(=O)c21,32 µg/mL,> 32 µg/mL,32 µg/mL,> 32 µg/mL,> 32 µg/mL,> 32 µg/mL,16 µg/mL,50 µg/mL,1.6,,,,,,,,,,,
